Screens: PubChem, several laboratories
An excerpt weighted towards active compounds, which were near 1.8% of everything screened.
Efflux pump inh: inhibitors of Candida antifungal efflux pumps expressed in yeast; S. cerevisiae Candida pump triplex, Nile Red efflux; 330,000 compounds, 0.44% hits; inhibition, % at 10 µM;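 active = plate passing quality check with inhibition over a set limit, or well fluorescence over plate mean plus 4 SD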;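 note: Nile Red retained in pooled yeast measured as flow cytometry median fluorescence; higher means more Nile Red kept so more efflux inhibition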
Cneo AK release: Cryptococcus neoformans lysis via adenylate kinase release | AID 651654 | C. neoformans lysis, adenylate kinase release luminescence, 4 h; normalised: neutral wells 0, clomiphene wells 100 | lysis activity, % at 15 µM | 360,000 compounds, 0.2% hits;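 active = mean lysis activity across replicates of at least 80%, whatever share of replicates individually reach that level; inactive = mean lysis activity below 80%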
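Material: C. neoformans cells; Schedule: 4 h static compound exposure, 37 °C, read 1 h post-reagent; Measured by: adenylate kinase release luminescence; Read-out: signal increase indicating cell lysis; Controls: Clomiphene as positive lysis control.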
SUMO Mot1 rescue: blocks SUMOylation pathway, rescuing yeast Mot1-301 growth; growth rescue, % at 18.8 µM; AID 2716; 320,000 compounds, 1% hits; S. cerevisiae Mot1-301 growth rescue, ATP luminescence, 38.5C; percent above DMSO median, 100 means doubled;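 active = every valid replicate shows activation above 250% relative to neutral control wells; inactive = the rest, any valid replicate at or below 250%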
C2C12 statin: suppression of simvastatin myotoxicity; C2C12 myotubes + simvastatin, ATP luminescence, 48 h; scaled: DMSO 0, geranylgeraniol control 100; rescue of ATP level, % at 7.49 µM; 330,000 compounds, 0.78% hits; AID 602340;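 active = mean ATP rescue above about 67%, or every replicate alone reaching that limit, limit read from the data, passing the limit was not always enough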;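 note: myotubes were challenged with 10 µM simvastatin during compound exposure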
Cmpd fluor yeast: counter-screen for efflux pump inhibitors: compound fluorescence; AID 588517; fluorescence ratio to DMSO, % at 10 µM; shares compounds with Efflux pump inh; S. cerevisiae AD/pABC3, flow cytometry; 1,700 compounds, 4% hits;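 active = fluorescence ratio to DMSO above its plate's cutoff, the plate mean ratio plus 5 SD, cut at about 210% in these data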;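 note: unstained yeast with no Nile Red so the signal is compound autofluorescence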
CaMdr1 efflux inh: blocks the Candida albicans Mdr1 efflux pump in yeast | 1,700 compounds, 1% hits | AID 588518 | inhibition, % at 10 µM | shares compounds with Efflux pump inh | S. cerevisiae AD/CaMDR1, Nile Red efflux, flow cytometry; in the data active = inhibition above about 26%;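 note: higher means more Nile Red retained so more efflux inhibition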
CaCdr2 efflux inh: inhibitors of Candida albicans Cdr2 efflux pump; shares compounds with Efflux pump inh; S. cerevisiae AD/CaCDR2, Nile Red retention, flow cytometry; Nile Red retention ratio vs DMSO, % at 10 µM; 1,700 compounds, 4% hits; in the data active = Nile Red retention ratio vs DMSO above about 190%;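 note: higher ratio means more blocking of Cdr2 efflux of the dye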
Cdr1 pump inh: blocks the Candida albicans Cdr1 efflux pump in yeast | shares compounds with Efflux pump inh | 1,700 compounds, 1% hits | S. cerevisiae AD/CaCDR1, Nile Red efflux, flow cytometry | inhibition, % at 10 µM;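 active = inhibition above the screen-wide mean plus twice its standard deviation, cut at about 32% in these data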
Each line names hits and unclear results; the compound was inactive in the other large screens (follow-up assays come after a bar, where shown).

Cc1ccc(S(=O)(=O)N[C@@H]2C=C[C@@H](CC(=O)N3CCC(Cc4ccccc4)CC3)O[C@@H]2CO)cc1	none (no result: Efflux pump inh, SUMO Mot1 rescue)
COc1ccc(N2C(=O)c3ccccc3NC23CCCCC3)cc1	none
COc1cc(-c2cc(C(=O)Nc3ccc(O)cc3)c3ccccc3n2)cc(OC)c1OC	none (no result: Cneo AK release, C2C12 statin) | Cmpd fluor yeast inactive | CaMdr1 efflux inh inactive | CaCdr2 efflux inh inactive | Cdr1 pump inh inactive
CCOC(=O)c1c(C)[nH]c(C)c1S(=O)(=O)NCc1ccccc1C	Efflux pump inh 0.4 | Cmpd fluor yeast inactive | CaMdr1 efflux inh inactive | CaCdr2 efflux inh inactive | Cdr1 pump inh inactive
COc1ccc(NC(=O)N(C)C[C@H]2Oc3c(NC(=O)Nc4c(C)noc4C)cccc3C(=O)N([C@H](C)CO)C[C@@H]2C)cc1	none (no result: SUMO Mot1 rescue) | Cmpd fluor yeast inactive | CaMdr1 efflux inh inactive | CaCdr2 efflux inh inactive | Cdr1 pump inh inactive
CC(C)NC(=O)NC(=O)COC(=O)c1cc(S(=O)(=O)N2CCCCC2)ccc1N1CCOCC1	none
Oc1ccc(Cl)cc1C=Nc1ccc2c3c(cccc13)CC2	Efflux pump inh 4.4 (no result: C2C12 statin) | Cmpd fluor yeast inactive | CaMdr1 efflux inh inactive | CaCdr2 efflux inh inactive | Cdr1 pump inh inactive
COc1cc(/C=N/N2CCN(c3ccc(Cl)cc3)CC2)cc(OC)c1OC(C)=O	Efflux pump inh 1.2 | Cmpd fluor yeast inactive | CaMdr1 efflux inh inactive | CaCdr2 efflux inh inactive | Cdr1 pump inh inactive
NC(=O)c1cc(-c2ccccc2)nc2ccc(Br)cc12	none (no result: C2C12 statin) | Cmpd fluor yeast inactive | CaMdr1 efflux inh inactive | CaCdr2 efflux inh inactive | Cdr1 pump inh inactive
CCOc1ccc(NC(=O)CSc2nnc(Cc3cccn3C)n2-c2ccc(F)cc2)cc1	none | Cmpd fluor yeast inactive | CaMdr1 efflux inh inactive | CaCdr2 efflux inh inactive | Cdr1 pump inh inactive
COc1ccccc1CC(=O)Nc1cc(C)on1	none (no result: Efflux pump inh, SUMO Mot1 rescue)
O=C(N[C@@H]1C=C[C@@H](CC(=O)N2CCc3ccccc3C2)O[C@H]1CO)C1CCC1	none (no result: Efflux pump inh, SUMO Mot1 rescue)
COc1ccc(S(=O)(=O)N/N=C(/C)c2ccncc2)cc1	Efflux pump inh 5.7 | Cmpd fluor yeast inactive | CaMdr1 efflux inh inactive | CaCdr2 efflux inh inactive | Cdr1 pump inh inactive
C[C@H](CO)N1C[C@H](C)[C@H](CN(C)Cc2ccc(-c3ccccc3)cc2)Oc2ccc(NS(=O)(=O)c3ccc(F)cc3)cc2CC1=O	none (no result: Efflux pump inh, Cneo AK release, SUMO Mot1 rescue)
CCOc1ccc(NC(=O)NC2CCCc3ccccc32)cc1 (centres undefined)	Efflux pump inh 6.5 (no result: C2C12 statin) | Cmpd fluor yeast inactive | CaMdr1 efflux inh inactive | CaCdr2 efflux inh inactive | Cdr1 pump inh inactive
Cc1ccc2nc(C(Cl)(Cl)Cl)nc(N/N=C/c3ccncc3)c2c1	Efflux pump inh 0.4 (no result: Cneo AK release, C2C12 statin) | Cmpd fluor yeast inactive | CaMdr1 efflux inh inactive | CaCdr2 efflux inh inactive | Cdr1 pump inh inactive
COCCNCCCCOc1ccc(Br)cc1C	none (no result: C2C12 statin)
O=C1c2cc(Cl)ccc2OC2(CCNCC2)C12CC(c1ccccc1)=NO2 (centres undefined)	none | Cmpd fluor yeast inactive | CaMdr1 efflux inh inactive | CaCdr2 efflux inh inactive | Cdr1 pump inh inactive
COc1ccc(C(NC(=O)c2ccco2)c2ccc(OC)c(OC)c2)cc1OC	none
COc1ccc(C(=O)CC(=O)C(=O)Nc2ccc(Cl)cc2)cc1	Efflux pump inh 1.4 | Cmpd fluor yeast inactive | CaMdr1 efflux inh inactive | CaCdr2 efflux inh inactive | Cdr1 pump inh inactive
Cc1cc2nc3s/c(=C/c4ccc(-c5ccccc5C(=O)O)o4)c(=O)n3c2cc1C	Efflux pump inh 0.9 | Cmpd fluor yeast inactive | CaMdr1 efflux inh inactive | CaCdr2 efflux inh inactive | Cdr1 pump inh inactive
COc1ccccc1Cn1c(=O)c2ccccc2n2c(SCC(=O)N3CCCCC3)nnc12	Efflux pump inh 1.6 (no result: Cneo AK release, C2C12 statin) | Cmpd fluor yeast inactive | CaMdr1 efflux inh inactive | CaCdr2 efflux inh inactive | Cdr1 pump inh inactive
CCc1ccc(-c2cc(C(=O)Nc3ccc(S(=O)(=O)NC(C)=O)cc3)c3ccccc3n2)cc1	none | Cmpd fluor yeast inactive | CaMdr1 efflux inh inactive | CaCdr2 efflux inh inactive | Cdr1 pump inh inactive
Cc1ccc(O)c(C(=O)CC(=O)c2ccccc2Cl)c1	Efflux pump inh 0.6 (no result: Cneo AK release, C2C12 statin) | Cmpd fluor yeast inactive | CaMdr1 efflux inh inactive | CaCdr2 efflux inh inactive | Cdr1 pump inh inactive
CCCCC1C2=C(CCCC2=O)OC2=C1C(=O)CCC2	Efflux pump inh 7.6 (no result: Cneo AK release, C2C12 statin) | Cmpd fluor yeast inactive | CaMdr1 efflux inh inactive | CaCdr2 efflux inh inactive | Cdr1 pump inh inactive
Cc1ccc(-c2cc(C(=O)Nc3ccc(S(=O)(=O)Nc4ncccn4)cc3)c3ccccc3n2)cc1	Efflux pump inh 8.2 (no result: C2C12 statin) | Cmpd fluor yeast inactive | CaMdr1 efflux inh inactive | CaCdr2 efflux inh inactive | Cdr1 pump inh inactive
